# Source: ChEMBL document CHEMBL5230168, “Design, synthesis, and biological evaluation of new arjunolic acid derivatives as anticancer agents” (RSC Med Chem, 2023)
# How the values were obtained:
# PANC-1 [1] = experiment: Cytotoxicity against human PANC-1 cells assessed as inhibition of cell growth incubated for 72 hrs by MTT assay; format: functional, cell-based; conditions: PANC-1, 72 h
# How it was run: (§1)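 Cells seeded per well (HT-29 4500, PANC-1 4000, SK-MEL-28 3200, A375 1200, A549 2500, H2170 and BJ 10 000) and left 24 h. They were then exposed to increasing concentrations for 72 h and incubated 1 h with MTT 0.5 mg mL−1. Formazan was dissolved in DMSO and absorbance read at 550 nm. IC50 from three independent experiments. Final DMSO ≤0.5%.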
# NCI-H2170 = experiment: Cytotoxicity against human NCI-H2170 cells assessed as inhibition of cell growth incubated for 72 hrs by MTT assay; format: functional, cell-based; conditions: NCI-H2170, 72 h; how it was run: as §1
# [2] = Selectivity index, ratio of IC50 for cytotoxicity against human BJ cells to IC50 for cytotoxicity against human PANC-1; format: toxicity, cell-based; conditions: BJ cells and PANC-1 cells, read-out: Ratio IC50
# How it was run: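 Selectivity index: BJ fibroblast IC50 over PANC-1 IC50, both from the 72 h MTT assay with 24 h pre-seeding (10 000 and 4000 cells/well). IC50 from three independent experiments.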
# PANC-1 [3] = experiment: Induction of cell cycle arrest in human PANC-1 cells assessed as accumulation of cells at G0/G1 phase incubated for 24 hrs by PI staining based flow cytometric analysis; format: functional; conditions: dose 0.47-2.82 µM
# PANC-1 [4] = experiment: Induction of cell cycle arrest in human PANC-1 cells assessed as accumulation of cells at G0/G1 phase at 1.88 uM incubated for 24 hrs by PI staining based flow cytometric analysis (Rvb= 51.8 %); format: functional
# PANC-1 [5] = experiment: Induction of cell cycle arrest in human PANC-1 cells assessed as decrease in S phase cells at 1.88 uM incubated for 24 hrs by PI staining based flow cytometric analysis (Rvb= 19.8 %); format: functional; set-up: scale not given: the % may be the effect or the level left
# PANC-1 [6] = experiment: Induction of apoptosis in human PANC-1 cells assessed as viable cells at […] incubated for 24 hrs by Annexin V-FITC/PI staining based flow cytometric analysis (reference value: 89.8%); format: functional; conditions: read-out: Activity
# How it was run: (§2)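 PANC-1 seeded at 2 × 10^5 cells/well, grown 24 h, then treated 24 h. PI added just before flow cytometry. Quadrant percentages given as mean ± SD of three experiments. Untreated control.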
# PANC-1 [7] = experiment: Induction of apoptosis in human PANC-1 cells assessed as early apoptotic cells at […] incubated for 24 hrs by Annexin V-FITC/PI staining based flow cytometric analysis (reference value: 5.2%); format: functional; how it was run: as §2
# PANC-1 [8] = experiment: Induction of apoptosis in human PANC-1 cells assessed as necrotic cells at […] incubated for 24 hrs by Annexin V-FITC/PI staining based flow cytometric analysis (reference value: 3.9%); format: functional; how it was run: as §2
# PANC-1 [9] = experiment: Induction of apoptosis in human PANC-1 cells assessed as early apoptotic cells at 0.94 uM incubated for 24 hrs by Annexin V-FITC/PI staining based flow cytometric analysis (reference value: 5.2%); format: functional; how it was run: as §2
# PANC-1 [10] = experiment: Induction of apoptosis in human PANC-1 cells assessed as necrotic cells at 0.94 uM incubated for 24 hrs by Annexin V-FITC/PI staining based flow cytometric analysis (reference value: 3.9%); format: functional; how it was run: as §2
# PANC-1 [11] = experiment: Induction of apoptosis in human PANC-1 cells assessed as late apoptotic cells at 1.88 uM incubated for 24 hrs by Annexin V-FITC/PI staining based flow cytometric analysis (reference value: 1.1%); format: functional; how it was run: as §2
# PANC-1 [12] = experiment: Induction of apoptosis in human PANC-1 cells assessed as necrotic cells at 1.88 uM incubated for 24 hrs by Annexin V-FITC/PI staining based flow cytometric analysis (reference value: 3.9%); format: functional; how it was run: as §2
# PANC-1 [13] = experiment: Induction of apoptosis in human PANC-1 cells assessed as early apoptotic cells at 2.82 uM incubated for 24 hrs by Annexin V-FITC/PI staining based flow cytometric analysis (reference value: 5.2%); format: functional; how it was run: as §2
# PANC-1 [14] = experiment: Induction of apoptosis in human PANC-1 cells assessed as late apoptotic cells at 2.82 uM incubated for 24 hrs by Annexin V-FITC/PI staining based flow cytometric analysis (reference value: 1.1%); format: functional; how it was run: as §2
# PANC-1 [15] = experiment: Induction of apoptosis in human PANC-1 cells assessed as necrotic cells at 2.82 uM incubated for 24 hrs by Annexin V-FITC/PI staining based flow cytometric analysis (reference value: 3.9%); format: functional; how it was run: as §2
# PANC-1 [16] = experiment: Inhibition of cell migration in human PANC-1 cells incubated upto 72 hrs by scratch wound healing assay; format: functional, cell-based; conditions: dose 0.47-2.82 µM
# How it was run: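 Confluent PANC-1 monolayers (4000 cells/well seeded, 24 h) were scratched with a P200 tip and washed with PBS. Medium with compound or 0.5% DMSO control was added. Wound area imaged by high-content microscopy at 0, 24, 48 and 72 h.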
# PANC-1 [17] = experiment: Synergistic cytotoxicity against human PANC-1 cells assessed as combination index at 0.12 uM incubated for 72 hrs in the presence of 6 uM gemcitabine by MTT assay; format: functional
# PANC-1 [18] = experiment: Synergistic cytotoxicity against human PANC-1 cells assessed as combination index at 0.47 uM incubated for 72 hrs in the presence of 23.5 uM gemcitabine by MTT assay; format: functional
# PANC-1 [19] = experiment: Synergistic cytotoxicity against human PANC-1 cells assessed as combination index at 0.94 uM incubated for 72 hrs in the presence of 47 uM gemcitabine by MTT assay; format: functional
# [20] = Toxicity in Balb/c mouse assessed as transient observation of sole sign at 0.01 to 10 mg/kg, ip measured upto 24 hrs by Irwin test; format: organism-based; conditions: in vivo, dose 0.01-10 mg/kg
# How it was run: (§3)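 Irwin primary observation in female Balb/c mice aged 7–8 weeks, 3 per group. Single i.p. doses of 0.01, 0.1, 1, 5, 10, 50 and 100 mg kg−1 in 0.2% HPMC in saline; vehicle controls observed in parallel, non-blind. Standardized grid including rectal temperature and pupil diameter scored at 15, 30, 60, 120 and 180 min and 24 h, with continuous watch over 0–15 min.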
# [21] = Toxicity in Balb/c mouse assessed as occasional writhing at 0.01 to 10 mg/kg, ip measured upto 24 hrs by Irwin test; format: organism-based; conditions: in vivo, dose 0.01-10 mg/kg; how it was run: as §3
# [22] = Toxicity in Balb/c mouse assessed as tremor at 50 to 100 mg/kg, ip measured upto 24 hrs by Irwin test; format: organism-based; conditions: in vivo, dose 50-100 mg/kg; how it was run: as §3
# [23] = Toxicity in Balb/c mouse assessed as abnormal gait with rolling at 50 to 100 mg/kg, ip measured upto 24 hrs by Irwin test; format: organism-based; conditions: in vivo, dose 50-100 mg/kg; how it was run: as §3
# [24] = Toxicity in Balb/c mouse assessed as decrease of abdominal muscle tone at 50 to 100 mg/kg, ip measured upto 24 hrs by Irwin test; format: organism-based; conditions: in vivo, dose 50-100 mg/kg; how it was run: as §3
# [25] = Toxicity in Balb/c mouse assessed as loss of traction indication of muscle weakness at 50 to 100 mg/kg, ip measured upto 24 hrs by Irwin test; format: organism-based; conditions: in vivo, dose 50-100 mg/kg; how it was run: as §3
# [26] = Toxicity in Balb/c mouse assessed as decrease of respiration at 50 to 100 mg/kg, ip measured upto 24 hrs by Irwin test; format: organism-based; conditions: in vivo, dose 50-100 mg/kg; how it was run: as §3
# [27] = Toxicity in Balb/c mouse assessed as decreased fear/startle at 50 to 100 mg/kg, ip measured upto 24 hrs by Irwin test; format: organism-based; conditions: in vivo, dose 50-100 mg/kg; how it was run: as §3
# [28] = Toxicity in Balb/c mouse assessed as ptosis at 50 to 100 mg/kg, ip measured upto 24 hrs by Irwin test; format: organism-based; conditions: in vivo, dose 50-100 mg/kg; how it was run: as §3
smiles,measurement,setting,value
CCOC(=O)[C@]12CCC(C)(C)C[C@H]1C1=CC[C@@H]3[C@@]4(C)C(C=O)=C[C@@](C)(CO)[C@@H]4CC[C@@]3(C)[C@]1(C)CC2,IC50,PANC-1 [1],470 nM
same,IC50,NCI-H2170,1330 nM
same,selectivity ratio,[2],6.5
same,Activity,PANC-1 [3],Dose-Dependent Effect
same,Activity,PANC-1 [4],70.2%
same,Activity,PANC-1 [5],3.7%
same,viability,PANC-1 [6],91.7%
same,Activity,PANC-1 [7],4.9%
same,Activity,PANC-1 [8],2.3%
same,Activity,PANC-1 [9],5.7%
same,Activity,PANC-1 [10],2.6%
same,Activity,PANC-1 [11],2.2%
same,Activity,PANC-1 [12],3.1%
same,Activity,PANC-1 [13],9.9%
same,Activity,PANC-1 [14],3.5%
same,Activity,PANC-1 [15],2%
same,inhibition,PANC-1 [16],Dose-Dependent Effect
same,CI,PANC-1 [17],0.93
same,CI,PANC-1 [18],0.98
same,CI,PANC-1 [19],0.86
same,Activity,[20],Non-Toxic
same,Activity,[21],Non-Toxic
same,Activity,[22],Toxic
same,Activity,[23],Toxic
same,Activity,[24],Toxic
same,Activity,[25],Toxic
same,Activity,[26],Toxic
same,Activity,[27],Toxic
same,Activity,[28],Toxic
